Assay [1] can be described thus: Cytotoxicity against human A549-T12 cells after 72 hrs by MTT assay. The format is functional, cell-based. Conditions: A549, 72 h. In outline:
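Cells seeded at 8 × 10^3 per well and left 18 h at 37 °C, 5% CO2, then given fresh medium with compound at a range of concentrations for 72 h; DMSO at most 0.25% final. Viability read by MTT relative to 0.25% DMSO-treated cells. […] LoVoDoxo kept in Ham's F12 with 0.1 μg/mL doxorubicin; A549-T12 kept in DMEM with 12 nM paclitaxel.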
(In general: Formazan colour is commonly taken as a measure of viable cells.)

In assay [2] the test system is HeLa. The assay can be described thus: Induction of apoptosis in human HeLa cells assessed as increase in annexin-V positive apoptotic cells at 50 to 100 nM by FITC conjugated annexin-V/PI staining-based flow cytometry. The format is functional, cell-based. Conditions: TDE = time-dependent effect. In outline: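 Flow cytometry of HeLa cells after 24 or 48 h exposure, double-stained with annexin-V-FITC and propidium iodide. Excitation at 488 nm, emission at 525 nm (FITC) and 585 nm (PI). Quadrants scored as live, early apoptotic, late apoptotic or necrotic cells.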
Background: A flow cytometer gives signals particle by particle.

Assay [3] has as its system HT-29. The assay can be described thus: Anticancer activity against human HT-29 cells xenografted in BALB/c nude mouse assessed as reduction in tumor volume at 100 mg/kg, ip administered on days 0,2 and 4 measured on day 24 relative to vehicle treated control. The class given is functional. Also on record: scale not given: the % may be the effect or the level left. The following applies: route intraperitoneal. In outline: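 HT-29 cells in log phase, resuspended in serum-free RPMI 1640 at 1 × 10^7 cells/mL, inoculated 0.2 mL subcutaneously in the back of nude mice. At ~300 mm3, 18 mice were randomized to vehicle or two treatment groups. Dosing: 100 mg/kg in DMSO, ip at 0.01 mL/g, on days 0, 2 and 4. Tumor volume by caliper as (LW2)/2 and body weight recorded; n = 6 per group, mean ± SEM.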

The target of assay [4] is T1, M-phase inducer phosphatase 3 (Homo sapiens) (UniProt P30307).
T1 sequence (whole entry): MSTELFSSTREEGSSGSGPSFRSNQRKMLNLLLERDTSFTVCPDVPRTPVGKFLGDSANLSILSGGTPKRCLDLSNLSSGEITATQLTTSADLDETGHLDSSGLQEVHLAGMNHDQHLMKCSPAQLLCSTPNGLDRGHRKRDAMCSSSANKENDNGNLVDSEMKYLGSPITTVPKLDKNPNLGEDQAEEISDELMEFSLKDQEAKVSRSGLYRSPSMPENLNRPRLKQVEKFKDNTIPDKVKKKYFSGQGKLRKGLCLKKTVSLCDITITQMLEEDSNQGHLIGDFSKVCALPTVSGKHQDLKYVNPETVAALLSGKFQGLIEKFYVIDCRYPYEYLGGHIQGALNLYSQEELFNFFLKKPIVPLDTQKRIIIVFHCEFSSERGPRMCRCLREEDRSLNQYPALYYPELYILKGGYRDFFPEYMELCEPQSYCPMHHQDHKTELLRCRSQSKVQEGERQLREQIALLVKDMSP
The assay can be described thus: Induction of cdc25c phosphorylation in human HeLa cells at 50 to 100 nM after 24 hrs by Western blot analysis. A general note: Immunoblotting shows a protein as a band on a membrane.

Each structure is given as a SMILES string. pIC50: −log10 of the molar value. Calls of active or inactive are those of the source. The rule behind the calls is not given here.

One may read the pIC50 as −log10 of the IC50, conventionally taken in molar units. Turning to `CCOc1ccc(-c2nnnn2-c2cc(OC)c(OC)c(OC)c2)cc1`, the pIC50 in assay [1] was 8.09. For the same molecule, the Activity entry in assay [2] is “tde”; in assay [3] it was 66%. The induction entry in assay [4] was “Active”.

The values above are taken from ChEMBL document CHEMBL1944515 (J Med Chem, 2012).
